In ChEMBL document CHEMBL1126604, “Synthesis and antiviral activity of 5-thien-2-yl-2'-deoxyuridine analogues” (1993) one finds MIC data, which are given here for two compounds.

SMILES strings stand for the structures. Values after ≈ are worked out from the molar mass of the structure shown.

One test has as its system Human alphaherpesvirus 1. Kind of test: Minimum inhibitory concentration required to reduce herpes simplex virus-1 (HSV-1 (KOS)) virus-induced cytopathicity by 50%. Type of test: functional.
Conditions: not given
(Cytopathic effects are the visible damage that an infection or toxin causes in cultured cells.)
With `O=c1[nH]c(=O)n([C@H]2C[C@H](O)[C@@H](CO)O2)cc1-c1ccsc1`, the MIC worked out at 0.3 µg/mL (≈ 0.967 µM).
On the same count and under the same terms, the result for `O=c1[nH]c(=O)n(C2O[C@H](CO)[C@@H](O)[C@@H]2O)cc1-c1ccc(Cl)s1` (some centres undefined) reads 0.15 µg/mL (≈ 0.416 µM).

For another test, the system named is Human alphaherpesvirus 2. Kind of test: Minimum inhibitory concentration required to reduce herpes simplex virus-2 (HSV-2 (G)) virus-induced cytopathicity by 50%. The test is classed as functional.
Conditions: not given
`O=c1[nH]c(=O)n([C@H]2C[C@H](O)[C@@H](CO)O2)cc1-c1ccsc1` came in with an MIC of 70 µg/mL (≈ 226 µM).
`O=c1[nH]c(=O)n(C2O[C@H](CO)[C@@H](O)[C@@H]2O)cc1-c1ccc(Cl)s1` (some centres undefined): the MIC was 300 µg/mL (≈ 832 µM).

The next test deals with Human alphaherpesvirus 1. Kind of test: Minimum inhibitory concentration required to reduce thymidine kinase deficient-HSV-1 (B2006) virus-induced cytopathicity by 50%. Type of test: functional.
Conditions: not given
Consider `O=c1[nH]c(=O)n([C@H]2C[C@H](O)[C@@H](CO)O2)cc1-c1ccsc1`, for which the MIC was determined as 150 µg/mL (≈ 483 µM).
Consider `O=c1[nH]c(=O)n(C2O[C@H](CO)[C@@H](O)[C@@H]2O)cc1-c1ccc(Cl)s1` (some centres undefined), for which the MIC is over 400 µg/mL.

The test system of the next test is Vaccinia virus. In words: Minimum inhibitory concentration required to reduce vaccinia virus (VV) virus-induced cytopathicity by 50%. Type of test: functional. The following applies: Orthopoxvirus vaccinia.
`O=c1[nH]c(=O)n([C@H]2C[C@H](O)[C@@H](CO)O2)cc1-c1ccsc1`: the MIC was over 40 µg/mL.
In turn, `O=c1[nH]c(=O)n(C2O[C@H](CO)[C@@H](O)[C@@H]2O)cc1-c1ccc(Cl)s1` (some centres undefined) had an MIC of over 150 µg/mL.

Test system in the next test: not listed separately
In words: Minimum inhibitory concentration required to reduce virus-induced cell growth by 50%. Type of test: functional. The following applies: Homo sapiens.
Compound `O=c1[nH]c(=O)n([C@H]2C[C@H](O)[C@@H](CO)O2)cc1-c1ccsc1` registered an MIC of over 50 µg/mL.
Take `O=c1[nH]c(=O)n(C2O[C@H](CO)[C@@H](O)[C@@H]2O)cc1-c1ccc(Cl)s1` (some centres undefined): the MIC is over 50 µg/mL.

The next test relates to Human alphaherpesvirus 1. In words: Minimum inhibitory concentration required to reduce thymidine kinase deficient-HSV-1 (VMW 1837) virus-induced cytopathicity by 50%. The test is classed as functional.
Conditions: not given
Compound `O=c1[nH]c(=O)n([C@H]2C[C@H](O)[C@@H](CO)O2)cc1-c1ccsc1` displayed an MIC of over 100 µg/mL.
Still for that read-out and setting: the value for `O=c1[nH]c(=O)n(C2O[C@H](CO)[C@@H](O)[C@@H]2O)cc1-c1ccc(Cl)s1` (some centres undefined) was over 400 µg/mL.

The subject of a further test is Human alphaherpesvirus 3. In words: Minimum inhibitory concentration required to reduce TK-VZV (07-1) virus-induced cytopathicity by 50%. The test is classed as functional.
Conditions: not given
For the compound `O=c1[nH]c(=O)n([C@H]2C[C@H](O)[C@@H](CO)O2)cc1-c1ccsc1`, the MIC was found to be 35 µg/mL (≈ 113 µM).
Regarding `O=c1[nH]c(=O)n(C2O[C@H](CO)[C@@H](O)[C@@H]2O)cc1-c1ccc(Cl)s1` (some centres undefined), the MIC worked out at 60 µg/mL (≈ 166 µM).

The subject of another test is Cell line. Kind of test: Minimum concentration required to cause a microscopically detectable alteration of cell morphology. Type of test: functional. The following applies: Homo sapiens. An outline of the steps:
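Cytotoxicity read as the minimum concentration causing a microscopically detectable alteration of normal cell morphology. Cells were human embryonic skin-muscle (E6SM) or human embryonic lung (HEL), seeded in 96-well plates.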
For the compound `O=c1[nH]c(=O)n([C@H]2C[C@H](O)[C@@H](CO)O2)cc1-c1ccsc1`, the MIC is over 100 µg/mL.
On to `O=c1[nH]c(=O)n(C2O[C@H](CO)[C@@H](O)[C@@H]2O)cc1-c1ccc(Cl)s1` (some centres undefined), for which the MIC was over 400 µg/mL.

The test system of another test is Human alphaherpesvirus 1. Kind of test: Minimum inhibitory concentration required to reduce herpes simplex virus-1 (HSV-1 (McIntyre)) virus-induced cytopathicity by 50%. Type of test: functional.
Conditions: not given
With `O=c1[nH]c(=O)n([C@H]2C[C@H](O)[C@@H](CO)O2)cc1-c1ccsc1`, the MIC was found to be 0.04 µg/mL (≈ 0.129 µM).
`O=c1[nH]c(=O)n(C2O[C@H](CO)[C@@H](O)[C@@H]2O)cc1-c1ccc(Cl)s1` (some centres undefined) had an MIC of 0.015 µg/mL (≈ 0.0416 µM).

For a further test, the system named is Human alphaherpesvirus 3. In words: Minimum inhibitory concentration required to reduce TK-VZV (YS/R) virus-induced cytopathicity by 50%. The test is classed as functional.
Conditions: not given
Turning to `O=c1[nH]c(=O)n([C@H]2C[C@H](O)[C@@H](CO)O2)cc1-c1ccsc1`, the MIC is 20 µg/mL (≈ 64.4 µM).
The compound `O=c1[nH]c(=O)n(C2O[C@H](CO)[C@@H](O)[C@@H]2O)cc1-c1ccc(Cl)s1` (some centres undefined) yielded an MIC of 37 µg/mL (≈ 103 µM).

For a further test, the system named is Human alphaherpesvirus 2. Kind of test: Minimum inhibitory concentration required to reduce herpes simplex virus-2 (HSV-2 (Lyons)) virus-induced cytopathicity by 50%. Type of test: functional.
Conditions: not given
As to `O=c1[nH]c(=O)n([C@H]2C[C@H](O)[C@@H](CO)O2)cc1-c1ccsc1`, the MIC is 70 µg/mL (≈ 226 µM).
Turning to `O=c1[nH]c(=O)n(C2O[C@H](CO)[C@@H](O)[C@@H]2O)cc1-c1ccc(Cl)s1` (some centres undefined), the MIC turned out to be 150 µg/mL (≈ 416 µM).

The next test deals with Human alphaherpesvirus 3. In words: Minimum inhibitory concentration required to reduce Varicella-Zoster virus (VZV (Oka)) virus-induced cytopathicity by 50%. The test is classed as functional.
Conditions: not given
The compound `O=c1[nH]c(=O)n([C@H]2C[C@H](O)[C@@H](CO)O2)cc1-c1ccsc1` returned an MIC of 1.5 µg/mL (≈ 4.83 µM).
Compound `O=c1[nH]c(=O)n(C2O[C@H](CO)[C@@H](O)[C@@H]2O)cc1-c1ccc(Cl)s1` (some centres undefined) came in with an MIC of 0.08 µg/mL (≈ 0.222 µM).

The next test concerns Human alphaherpesvirus 2. In words: Minimum inhibitory concentration required to reduce herpes simplex virus-2 (HSV-2 (196)) virus-induced cytopathicity by 50%. Type of test: functional.
Conditions: not given
Consider `O=c1[nH]c(=O)n([C@H]2C[C@H](O)[C@@H](CO)O2)cc1-c1ccsc1`, for which the MIC came out at 100 µg/mL (≈ 322 µM).
The same measure, in the same setting: the value for `O=c1[nH]c(=O)n(C2O[C@H](CO)[C@@H](O)[C@@H]2O)cc1-c1ccc(Cl)s1` (some centres undefined) was 150 µg/mL (≈ 416 µM).

The subject of the next test is Cytomegalovirus. Kind of test: Minimum inhibitory concentration required to reduce cytomegalo virus (CMV (AD-169)) virus-induced cytopathicity by 50%. Type of test: functional. The following applies: Human betaherpesvirus 5.
`O=c1[nH]c(=O)n([C@H]2C[C@H](O)[C@@H](CO)O2)cc1-c1ccsc1` yielded an MIC of over 40 µg/mL.
`O=c1[nH]c(=O)n(C2O[C@H](CO)[C@@H](O)[C@@H]2O)cc1-c1ccc(Cl)s1` (some centres undefined) displayed an MIC of 30 µg/mL (≈ 83.2 µM).

The subject of another test is Human alphaherpesvirus 1. In words: Minimum inhibitory concentration required to reduce herpes simplex virus-1 (HSV-1 (F)) virus-induced cytopathicity by 50%. The test is classed as functional.
Conditions: not given
The compound `O=c1[nH]c(=O)n([C@H]2C[C@H](O)[C@@H](CO)O2)cc1-c1ccsc1` displayed an MIC of 0.6 µg/mL (≈ 1.93 µM).
Still for that read-out and setting: the value for `O=c1[nH]c(=O)n(C2O[C@H](CO)[C@@H](O)[C@@H]2O)cc1-c1ccc(Cl)s1` (some centres undefined) was 0.05 µg/mL (≈ 0.139 µM).

The next test deals with Vesicular stomatitis virus. Kind of test: Minimum inhibitory concentration required to reduce VSV virus-induced cytopathicity by 50%. Type of test: functional.
Conditions: not given
Compound `O=c1[nH]c(=O)n([C@H]2C[C@H](O)[C@@H](CO)O2)cc1-c1ccsc1` yielded an MIC of over 100 µg/mL.
Consider `O=c1[nH]c(=O)n(C2O[C@H](CO)[C@@H](O)[C@@H]2O)cc1-c1ccc(Cl)s1` (some centres undefined), for which the MIC was over 400 µg/mL.

Another test relates to Cytomegalovirus. In words: Minimum inhibitory concentration required to reduce cytomegalo virus (CMV (Davis)) virus-induced cytopathicity by 50%. The test is classed as functional. The following applies: Human betaherpesvirus 5.
`O=c1[nH]c(=O)n([C@H]2C[C@H](O)[C@@H](CO)O2)cc1-c1ccsc1` registered an MIC of over 40 µg/mL.
Compound `O=c1[nH]c(=O)n(C2O[C@H](CO)[C@@H](O)[C@@H]2O)cc1-c1ccc(Cl)s1` (some centres undefined) showed an MIC of 70 µg/mL (≈ 194 µM).
